Measurements as given in ChEMBL document CHEMBL5038641, “Development of PDE6D and CK1α Degraders through Chemical Derivatization of FPFT-2216” (J Med Chem, 2022).
Activity calls are given as the source filed them. The rule behind the calls is not given here.

Columns and labels:
[1] = biological target: DNA-binding protein Ikaros (Homo sapiens) (UniProt Q13422); assay: Induction of IKZF1 degradation in human CRBN-null MOLT4 cells at 8 to 200 nM incubated for 4 hrs by Immunoblotting analysis; assay type: cell-based; settings: MOLT-4, dose 8-200 nM
AGS = assay: Antiproliferative activity against human AGS cells assessed as reduction in cell viability measured after 3 days by Celltiter-Glo assay; assay type: functional, cell-based; settings: for Activity: time 3.0 day; for IC50: 72 h
How it was run: (§1)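 Cells grown per supplier recommendations with 10% FBS plus penicillin/streptomycin and mycoplasma-checked. 800 cells per well in 384-well format, dosed the next day at the indicated concentrations; depending on the agent, dosing was once or daily. Viability was read by CellTiter-Glo luminescence after three days of treatment, with a 20 min incubation before reading.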

[2] = biological target: Retinal rod rhodopsin-sensitive cGMP 3',5'-cyclic phosphodiesterase subunit delta (Homo sapiens) (UniProt O43924); assay: Induction of PDE6D degradation in human CRBN-null MOLT4 cells at 8 to 200 nM incubated for 4 hrs by Immunoblotting analysis; assay type: cell-based; settings: MOLT-4, dose 8-200 nM
NCI-H358 = assay: Antiproliferative activity against human NCI-H358 cells assessed as reduction in cell viability measured after 3 days by Celltiter-Glo assay; assay type: functional, cell-based; settings: for Activity: time 3.0 day; for IC50: NCI-H358, 72 h; how it was run: as §1
MIA PaCa-2 = assay: Antiproliferative activity against human MIA PaCa-2 cells assessed as reduction in cell viability measured after 3 days by Celltiter-Glo assay; assay type: functional, cell-based; settings: for Activity: time 3.0 day; for IC50: MIA PaCa-2, 72 h; how it was run: as §1
PaTu 8988t = assay: Antiproliferative activity against human PaTu 8988t cells assessed as reduction in cell viability measured after 3 days by Celltiter-Glo assay; assay type: functional, cell-based; settings: for Activity: time 3.0 day; for IC50: 72 h; how it was run: as §1
[3] = biological target: T1, Protein cereblon/Zinc finger protein Aiolos (Homo sapiens) (UniProt Q96SW2+Q9UKT9); assay: Protac activity at CRBN/IKZF3 in human Jurkat cells assessed as induction of IKZF3 degradation measured after 4 hrs by Immunoblotting analysis; assay type: cell-based
How it was run: (§2)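 Jurkat or MM.1S cells given the indicated concentrations, up to 1 µM, for 4 h. RIPA lysates (30 min on ice) with 20 μg protein per lane were separated by SDS-PAGE and transferred to nitrocellulose. Blots were probed for PDE6D, IKZF1 (1:1000), IKZF3 (1:1000) and CK1α, with β-actin control and IRDye fluorescent secondary detection.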

[4] = biological target: T2, Cereblon/Casein kinase I alpha (Homo sapiens) (UniProt P48729+Q96SW2); assay: Protac activity at CRBN/CK1alpha in human MM1.S cells assessed as induction of CK1alpha degradation at 40 nM measured after 4 hrs by Immunoblotting analysis; assay type: cell-based; how it was run: as §2
[5] = biological target: T3, Protein cereblon/Retinal rod rhodopsin-sensitive cGMP 3',5'-cyclic phosphodiesterase subunit delta (Homo sapiens, UniProt O43924+Q96SW2); assay: Protac activity at CRBN/PDE6D in human MOLT-4 cells assessed as induction of PDE6D degradation measured after 4 hrs by Immunoblotting analysis; assay type: cell-based
How it was run: (§3)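 MOLT4 cells treated for 4 h, either at a single 1 µM screening dose or across a concentration series. Lysates were made in RIPA with protease/phosphatase inhibitors, and 20 μg protein was resolved by SDS-PAGE and transferred to nitrocellulose. PDE6D, IKZF1, IKZF3 and CK1α were immunoblotted against β-actin and detected with IRDye secondaries.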

[6] = biological target: T4, Cereblon/Ikaros (Homo sapiens) (UniProt Q96SW2+Q13422); assay: Protac activity at CRBN/IKZF1 in human Jurkat cells assessed as induction of IKZF1 degradation measured after 4 hrs by Immunoblotting analysis; assay type: cell-based; how it was run: as §2
[7] = biological target: T3, Protein cereblon/Retinal rod rhodopsin-sensitive cGMP 3',5'-cyclic phosphodiesterase subunit delta; assay: Protac activity at CRBN/PDE6D in human MM1.S cells assessed as induction of PDE6D degradation measured after 4 hrs by Immunoblotting analysis; assay type: cell-based; how it was run: as §2
[8] = biological target: T1, Protein cereblon/Zinc finger protein Aiolos (Homo sapiens); assay: Protac activity at CRBN/IKZF3 in human MOLT-4 cells assessed as induction of IKZF3 degradation measured after 4 hrs by Immunoblotting analysis; assay type: cell-based; how it was run: as §3
[9] = biological target: T1, Protein cereblon/Zinc finger protein Aiolos (Homo sapiens); assay: Protac activity at CRBN/IKZF3 in human MOLT-4 cells assessed as induction of IKZF3 degradation at 1 microM measured after 4 hrs by Immunoblotting analysis; assay type: cell-based; how it was run: as §3
[10] = biological target: T4, Cereblon/Ikaros (Homo sapiens); assay: Protac activity at CRBN/IKZF1 in human MOLT-4 cells assessed as induction of IKZF1 degradation at 1 microM measured after 4 hrs by Immunoblotting analysis; assay type: cell-based; how it was run: as §3
[11] = biological target: T2, Cereblon/Casein kinase I alpha (Homo sapiens); assay: Protac activity at CRBN/CK1alpha in human MOLT-4 cells assessed as induction of CK1alpha degradation at 1 microM measured after 4 hrs by Immunoblotting analysis; assay type: cell-based; how it was run: as §3
[12] = biological target: T3, Protein cereblon/Retinal rod rhodopsin-sensitive cGMP 3',5'-cyclic phosphodiesterase subunit delta; assay: Protac activity at CRBN/PDE6D in human Jurkat cells assessed as induction of PDE6D degradation measured after 4 hrs by Immunoblotting analysis; assay type: cell-based; how it was run: as §2
[13] = biological target: T3, Protein cereblon/Retinal rod rhodopsin-sensitive cGMP 3',5'-cyclic phosphodiesterase subunit delta; assay: Protac activity at CRBN/PDE6D in human MOLT-4 cells assessed as induction of PDE6D degradation at 1 microM measured after 4 hrs by Immunoblotting analysis; assay type: cell-based; how it was run: as §3
Target sequence in this assay (O43924 whole entry, looked up): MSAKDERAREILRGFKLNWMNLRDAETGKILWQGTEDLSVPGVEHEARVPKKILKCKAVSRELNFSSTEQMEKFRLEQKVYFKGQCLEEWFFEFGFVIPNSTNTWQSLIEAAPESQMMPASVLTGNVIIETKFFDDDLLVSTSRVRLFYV
Target sequence in this assay (Q96SW2 whole entry, looked up): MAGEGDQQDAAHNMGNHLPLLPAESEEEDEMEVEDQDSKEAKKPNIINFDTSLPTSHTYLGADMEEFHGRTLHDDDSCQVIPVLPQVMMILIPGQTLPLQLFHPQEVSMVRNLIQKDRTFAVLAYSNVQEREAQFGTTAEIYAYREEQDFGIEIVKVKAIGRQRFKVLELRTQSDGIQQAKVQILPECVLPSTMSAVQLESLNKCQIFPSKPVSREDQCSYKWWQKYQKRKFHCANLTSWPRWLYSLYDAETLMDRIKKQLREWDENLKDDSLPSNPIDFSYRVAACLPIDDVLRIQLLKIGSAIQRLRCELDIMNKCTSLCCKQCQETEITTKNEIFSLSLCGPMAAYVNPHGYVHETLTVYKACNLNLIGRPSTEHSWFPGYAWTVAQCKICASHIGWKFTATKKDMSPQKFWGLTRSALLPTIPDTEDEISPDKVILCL

[14] = biological target: T4, Cereblon/Ikaros (Homo sapiens); assay: Protac activity at CRBN/IKZF1 in human MM1.S cells assessed as induction of IKZF1 degradation measured after 4 hrs by Immunoblotting analysis; assay type: cell-based; how it was run: as §2
[15] = biological target: T4, Cereblon/Ikaros (Homo sapiens); assay: Protac activity at CRBN/IKZF1 in human MOLT-4 cells assessed as induction of IKZF1 degradation measured after 4 hrs by Immunoblotting analysis; assay type: cell-based; how it was run: as §3
[16] = biological target: T1, Protein cereblon/Zinc finger protein Aiolos (Homo sapiens); assay: Protac activity at CRBN/IKZF3 in human MM1.S cells assessed as induction of IKZF3 degradation measured after 4 hrs by Immunoblotting analysis; assay type: cell-based; how it was run: as §2
[17] = biological target: T1, Protein cereblon/Zinc finger protein Aiolos (Homo sapiens); assay: Protac activity at CRBN/IKZF3 in human MOLT-4 cells assessed as induction of IKZF3 degradation at 250 nM measured after 4 hrs by proteome mass spectrometry
[18] = biological target: T4, Cereblon/Ikaros (Homo sapiens); assay: Protac activity at CRBN/IKZF1 in human MOLT-4 cells assessed as induction of IKZF1 degradation at 250 nM measured after 4 hrs by proteome mass spectrometry

T2 sequence (P48729 2-337 limits assumed): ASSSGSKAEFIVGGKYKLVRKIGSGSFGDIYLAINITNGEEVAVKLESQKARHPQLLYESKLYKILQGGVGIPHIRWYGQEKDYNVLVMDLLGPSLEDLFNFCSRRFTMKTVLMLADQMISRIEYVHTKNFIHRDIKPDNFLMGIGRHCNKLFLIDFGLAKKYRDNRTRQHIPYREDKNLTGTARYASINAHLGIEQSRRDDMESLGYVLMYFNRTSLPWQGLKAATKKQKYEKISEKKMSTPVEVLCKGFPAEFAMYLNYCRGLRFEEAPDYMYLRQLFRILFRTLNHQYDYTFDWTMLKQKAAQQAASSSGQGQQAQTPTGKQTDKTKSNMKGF
T2 sequence (Q96SW2 whole entry partner): as the sequence (Q96SW2 whole entry, looked up) above
T1 sequence (Q96SW2 whole entry, looked up): as above
T1 sequence (Q9UKT9 whole entry, looked up): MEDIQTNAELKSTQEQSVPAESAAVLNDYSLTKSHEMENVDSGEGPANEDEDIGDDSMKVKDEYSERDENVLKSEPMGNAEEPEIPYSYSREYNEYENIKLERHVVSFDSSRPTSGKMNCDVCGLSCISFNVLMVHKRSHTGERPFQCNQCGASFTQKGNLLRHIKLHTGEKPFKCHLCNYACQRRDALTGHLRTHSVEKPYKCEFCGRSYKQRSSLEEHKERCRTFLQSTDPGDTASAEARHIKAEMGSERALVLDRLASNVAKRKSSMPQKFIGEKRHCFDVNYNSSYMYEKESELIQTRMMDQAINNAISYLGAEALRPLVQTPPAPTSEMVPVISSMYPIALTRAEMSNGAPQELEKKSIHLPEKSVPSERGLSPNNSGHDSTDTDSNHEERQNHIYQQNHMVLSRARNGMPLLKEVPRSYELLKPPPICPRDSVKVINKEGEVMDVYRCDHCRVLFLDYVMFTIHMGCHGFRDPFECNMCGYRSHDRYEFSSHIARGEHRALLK
DNA-binding protein Ikaros (Homo sapiens), sequence (Q13422 whole entry): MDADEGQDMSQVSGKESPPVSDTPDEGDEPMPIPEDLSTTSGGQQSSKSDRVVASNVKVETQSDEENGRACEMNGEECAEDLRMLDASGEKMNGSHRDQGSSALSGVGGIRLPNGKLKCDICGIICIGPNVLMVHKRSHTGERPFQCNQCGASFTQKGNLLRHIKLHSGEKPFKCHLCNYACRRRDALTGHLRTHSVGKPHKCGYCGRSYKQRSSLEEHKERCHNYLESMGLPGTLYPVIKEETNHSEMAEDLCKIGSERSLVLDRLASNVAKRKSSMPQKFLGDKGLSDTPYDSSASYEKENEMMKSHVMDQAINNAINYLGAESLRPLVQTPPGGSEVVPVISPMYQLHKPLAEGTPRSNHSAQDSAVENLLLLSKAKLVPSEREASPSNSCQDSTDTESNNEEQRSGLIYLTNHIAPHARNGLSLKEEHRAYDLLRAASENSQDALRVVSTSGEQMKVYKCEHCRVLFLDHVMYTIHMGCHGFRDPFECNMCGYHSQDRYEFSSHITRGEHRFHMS
Retinal rod rhodopsin-sensitive cGMP 3',5'-cyclic phosphodiesterase subunit delta (Homo sapiens), sequence (O43924 whole entry): as the sequence (O43924 whole entry, looked up) above

Row | Activity [9] | Activity [10] | Activity [11] | Activity [13] | Compound | Activity (AGS) | Activity (NCI-H358) | Activity (MIA PaCa-2) | Activity (PaTu 8988t) | also measured
1 |  |  |  |  | COc1cscc1-c1cn(C2CCC(=O)NC2=O)nn1 (stereo unspecified) | inactive | inactive | inactive | inactive | Activity [1]: inactive; Activity [2]: inactive
2 | inactive | inactive | inactive | Active | CSc1cscc1-c1cn(C2CCC(=O)NC2=O)nn1 (stereo unspecified) | inactive | inactive | inactive | inactive | Activity [3]: inactive; Activity [4]: 50%; Activity [5]: Active; Activity [6]: inactive; Activity [7]: Active; Activity [8]: inactive; Activity [12]: Active; Activity [14]: inactive; Activity [15]: inactive; Activity [16]: inactive
3 | inactive | inactive | 70% | inactive | COc1c(-c2cn(C3CCC(=O)NC3=O)nn2)csc1C(=O)NC1CCCC1 (stereo unspecified) |  |  |  |  | 
4 |  |  |  |  | CNc1nccc(CN([C@H]2CC[C@H](N)CC2)S(=O)(=O)c2ccc(S(=O)(=O)N(Cc3ccc(Cl)cc3)C3CCCC3)cc2)n1 |  |  |  |  | IC50 (AGS): 1200 nM; IC50 (NCI-H358): 954 nM; IC50 (MIA PaCa-2): 507 nM; IC50 (PaTu 8988t): 1200 nM
5 | inactive | inactive | 70% | inactive | COc1c(-c2cn(C3CCC(=O)NC3=O)nn2)csc1C(=O)N1CCCC1 (stereo unspecified) |  |  |  |  | Activity [17]: inactive; Activity [18]: inactive
6 |  |  | Active | Active | O=C1CCC(n2cc(-c3ccsc3)nn2)C(=O)N1 (stereo unspecified) | inactive | inactive | inactive | inactive | DC50 [5]: < 200 nM; DC50 [7]: < 200 nM; DC50 [12]: < 200 nM
7 |  |  |  |  | C=C(F)C(=O)N1CCN(c2nc(OC[C@@H]3CCCN3C)nc3c2CCN(c2cccc4cccc(Cl)c24)C3)C[C@@H]1CC#N [ADAGRASIB] |  |  |  |  | IC50 (AGS): 1400 nM; IC50 (NCI-H358): 6 nM; IC50 (MIA PaCa-2): 4 nM; IC50 (PaTu 8988t): 3000 nM
